The record followed here is ChEMBL document CHEMBL3112585, “Inhibition of reverse transcriptase and Taq DNA polymerase by compounds possessing the coumarin framework” (Bioorg Med Chem Lett, 2014).

What is called IC50 is the concentration at which inhibition is half-maximal.

The source made the active and inactive calls. The calls are words filed in the database; no cut-off is given here.

The target in assay [1] is DNA polymerase I, thermostable (Thermus aquaticus) (UniProt P19821). Put plainly: (§1) Inhibition of Thermus aquaticus taq DNA polymerase by PCR analysis. The method in brief: (§2)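 PCR with 2.5 U Taq polymerase in 40 mM Tris-acetate pH 8.3, 15 mM MgCl2, […], 2.5 mM each dNTP; compounds in DMSO at varying concentrations. 35 cycles: 95 °C 1 min, anneal 56 °C, extend 72 °C 90 s. Ethidium bromide-stained gel band intensities scanned; IC50 = concentration inhibiting activity 50%.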

The target of assay [2] is DNA polymerase I, thermostable (Thermus aquaticus, UniProt P19821). The assay is described as §1. The method in brief: as §2
The nature of assay [3]: Inhibition of MMLV reverse transcriptase using desoxynucleotide triphosphate as substrate after 10 mins by RT-PCR analysis. Details: species or system Moloney murine leukemia virus. The method in brief:
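Reverse transcription mix: 1 µg RNA in commercial buffer, 2.0 U MMLV-RT, 20 µM random primers, 1.0 mM each dNTP; compounds (DMSO) added at varying concentrations during RT step. Heated 70 °C 10 min, then incubated 1 h at […]. Products on ethidium bromide-stained agarose gel, band intensities quantified by scanning; IC50 = concentration giving 50% inhibition.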

Sequence of DNA polymerase I, thermostable (Thermus aquaticus) (P19821 whole entry): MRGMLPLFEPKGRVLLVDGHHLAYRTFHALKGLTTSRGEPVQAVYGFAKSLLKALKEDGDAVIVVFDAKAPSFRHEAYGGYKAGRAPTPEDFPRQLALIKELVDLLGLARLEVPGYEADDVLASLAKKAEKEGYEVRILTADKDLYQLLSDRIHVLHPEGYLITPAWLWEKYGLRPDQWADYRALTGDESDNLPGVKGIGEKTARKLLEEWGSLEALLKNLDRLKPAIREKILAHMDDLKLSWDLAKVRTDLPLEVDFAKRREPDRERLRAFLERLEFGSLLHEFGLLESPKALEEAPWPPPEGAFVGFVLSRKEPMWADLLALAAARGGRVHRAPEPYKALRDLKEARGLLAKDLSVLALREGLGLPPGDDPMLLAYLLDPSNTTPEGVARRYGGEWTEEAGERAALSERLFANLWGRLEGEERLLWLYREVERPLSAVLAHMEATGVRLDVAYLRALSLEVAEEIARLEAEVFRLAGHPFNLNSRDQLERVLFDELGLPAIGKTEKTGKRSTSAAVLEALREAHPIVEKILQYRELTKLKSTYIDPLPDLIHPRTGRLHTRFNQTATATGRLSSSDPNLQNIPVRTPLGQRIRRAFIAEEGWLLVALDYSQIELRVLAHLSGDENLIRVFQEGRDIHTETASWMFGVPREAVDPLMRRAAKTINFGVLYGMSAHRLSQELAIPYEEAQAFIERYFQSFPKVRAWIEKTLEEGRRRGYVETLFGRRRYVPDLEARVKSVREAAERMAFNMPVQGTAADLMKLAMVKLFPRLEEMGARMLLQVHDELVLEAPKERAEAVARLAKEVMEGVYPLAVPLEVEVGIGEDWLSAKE
Sequence of DNA polymerase I, thermostable (P19821 whole entry): as above

Take `CC(C)(O)C(=O)COc1c2c(cc3oc(=O)ccc13)OCO2`: the inhibition entry in assay [1] is “inactive”.

As to `CC(C)=CCOc1c2c(cc3oc(=O)ccc13)OCO2`, the inhibition entry in assay [1] is “inactive”.

On to `C/C(=C\COc1c2c(cc3oc(=O)ccc13)OCO2)CO`, for which the half-maximal inhibitory concentration (IC50) in assay [2] was determined as 48.1 µM.

For the compound `O=c1ccc2ccccc2o1` [COUMARIN], the IC50 in assay [3] is 38.6 µM. Moreover, the inhibition entry in assay [1] is “inactive”.

For the compound `COc1cc2c(c3oc(=O)ccc13)OCO2`, the inhibition entry in assay [1] is “inactive”.

In assay [2], `CC(C)(O)C(Br)COc1c2c(cc3oc(=O)ccc13)OCO2` (stereo unspecified) yielded a half-inhibitory concentration (IC50) of 57.9 µM.

As for `CC(C)(O)C(O)COc1c2c(cc3oc(=O)ccc13)OCO2` (stereo unspecified), the inhibition entry in assay [1] was “inactive”.

In the case of `C/C(C=O)=C\COc1c2c(cc3oc(=O)ccc13)OCO2`, the inhibition entry in assay [1] is “inactive”.

`C=CCc1c(O)c2ccccc2oc1=O` gave an IC50 in assay [3] of 51 µM. In addition, the inhibition entry in assay [1] was “inactive”.
